Measured values reported in ChEMBL document CHEMBL1156534, “Hemopressin is an inverse agonist of CB1 cannabinoid receptors” (Proc Natl Acad Sci U S A, 2007).
The source made the active and inactive calls.

How the values were obtained:
[1] = molecular target: T1, Alpha-2A adrenergic receptor (Homo sapiens) (UniProt P08913); assay: Antagonist activity at alpha2A adrenergic receptor expressed in SKNSH cells assessed as blockade of clonidine-induced increase in antibody recognition at 100 nM by ELISA relative to control; assay type: functional, cell-based; set-up: scale not given: the % may be the effect or the level left
T1 sequence (whole entry): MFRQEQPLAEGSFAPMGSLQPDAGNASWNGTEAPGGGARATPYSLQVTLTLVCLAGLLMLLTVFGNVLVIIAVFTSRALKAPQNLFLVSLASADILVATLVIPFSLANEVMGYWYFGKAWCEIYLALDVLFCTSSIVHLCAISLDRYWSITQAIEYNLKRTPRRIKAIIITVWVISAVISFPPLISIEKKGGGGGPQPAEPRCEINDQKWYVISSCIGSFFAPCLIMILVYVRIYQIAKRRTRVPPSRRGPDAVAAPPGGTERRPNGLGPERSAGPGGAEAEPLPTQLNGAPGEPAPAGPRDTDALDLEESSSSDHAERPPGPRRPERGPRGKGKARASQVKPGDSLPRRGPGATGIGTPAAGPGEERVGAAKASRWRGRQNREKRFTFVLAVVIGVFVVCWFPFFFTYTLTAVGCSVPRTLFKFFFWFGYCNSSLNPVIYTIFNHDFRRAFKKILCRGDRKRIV

[2] = molecular target: Cannabinoid receptor 1 (Homo sapiens) (UniProt P21554); assay: Antagonist activity at CB1 receptor expressed in HEK293 cells assessed as blockade of Hu210-mediated decrease in secreted alkaline phosphatase activity at 1 uM after 6 hrs relative to control; assay type: functional, cell-based
Method in brief: (§1)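 HEK-293 cells transiently co-transfected with pCRE-SeAP and a Flag-tagged receptor, 30,000 cells/well on poly-L-lysine. They were serum-starved 16–18 h, then exposed 6 h in serum-free medium to 10 μM forskolin (omitted for β2) plus the receptor agonist (100 nM), with or without peptide (1 μM). Heat-treated supernatant SeAP was read by CSPD chemiluminescence. Mean ± SEM, n = 6.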

[3] = molecular target: T2, Cannabinoid receptor 2 (Rattus norvegicus) (UniProt Q9QZN9); assay: Antagonist activity at Long-Evans rat spleen CB2 receptor assessed as blockade of Hu210-mediated decrease in adenylate cyclase activity; assay type: functional, tissue-based
T2 sequence (whole entry): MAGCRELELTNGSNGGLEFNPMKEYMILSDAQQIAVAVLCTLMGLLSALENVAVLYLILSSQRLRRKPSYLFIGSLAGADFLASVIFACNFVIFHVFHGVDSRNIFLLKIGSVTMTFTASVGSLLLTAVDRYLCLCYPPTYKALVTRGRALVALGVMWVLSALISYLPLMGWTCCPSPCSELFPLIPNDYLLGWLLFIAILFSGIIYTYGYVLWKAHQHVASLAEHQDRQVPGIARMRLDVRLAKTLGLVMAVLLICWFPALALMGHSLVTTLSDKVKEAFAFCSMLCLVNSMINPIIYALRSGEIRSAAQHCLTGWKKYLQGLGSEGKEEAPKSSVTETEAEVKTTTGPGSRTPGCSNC
Method in brief: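 Membranes (10 μg) came from striatum (CB1) or spleen (CB2). They were tested in GTPγS-binding or adenylyl cyclase assays with Hu-210 and test ligand (0–1 μM), or with Hu-210 curves with or without 10 μM peptide; a 1 μM single-point combination was also used. Mean ± SE of triplicates.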

[4] = molecular target: Cannabinoid receptor 1 (Homo sapiens) (UniProt P21554); assay: Antagonist activity at CB1 receptor expressed in SKNSH cells assessed as blockade of Hu210-induced increase in antibody recognition at 100 nM by ELISA relative to control; assay type: functional, cell-based; set-up: scale not given: the % may be the effect or the level left
Rattus norvegicus [5] = assay: Antihyperalgesic effects in Wistar rat assessed as reduction of carrageenan-induced paw pressure at 5 ug/kg, intrathecal after 3 hrs; assay type: functional, organism-based
Method in brief: (§2)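 Male Wistar rats (200 g) received carrageenan 200 μg/paw intraplantar in saline into the right hind paw. Peptide was given at the same time: intraplantar 10 μg/paw, intrathecal 0.5 or 5 μg/kg, or oral 50 or 100 μg/kg; saline-treated rats served as controls. Paw-pressure withdrawal threshold (force ramp 16 g/s) was read at 0 and 3 h. n = 6–8.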

[6] = molecular target: Cannabinoid receptor 2 (Homo sapiens) (UniProt P34972); assay: Antagonist activity at CB2 receptor expressed in HEK293 cells assessed as blockade of secreted alkaline phosphatase activity at 1 uM after 6 hrs relative to control; assay type: functional, cell-based
Method in brief: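 HEK-293 cells transfected with 5 μg pCRE-SeAP plus 1 μg Flag-tagged CB₁ or CB₂ receptor, 30,000 cells/well, serum-starved 16–18 h. Stimulated 6 h in serum-free medium with 10 μM forskolin and 100 nM agonist, without or with 1 μM test peptide. Supernatant diluted in pH 7.2 buffer, heated 65°C 20 min, then CSPD chemiluminescence read. Mean ± SEM, n = 6.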

[7] = molecular target: Cannabinoid receptor 2 (Homo sapiens) (UniProt P34972); assay: Antagonist activity at CB2 receptor expressed in SKNSH cells assessed as blockade of Hu210-induced increase in antibody recognition at 100 nM by ELISA relative to control; assay type: functional, cell-based; set-up: scale not given: the % may be the effect or the level left
Rattus norvegicus [8] = assay: Antihyperalgesic effects in Wistar rat assessed as reduction of carrageenan-induced paw pressure at 50 ug/kg, po after 3 hrs; assay type: functional, organism-based; method in brief: as §2
[9] = molecular target: Mu-type opioid receptor (Homo sapiens) (UniProt P35372); assay: Antagonist activity at mu opioid receptor expressed in SKNSH cells at 100 nM by ELISA relative to control; assay type: functional, cell-based; set-up: scale not given: the % may be the effect or the level left
[10] = molecular target: T3, Type-2 angiotensin II receptor (Homo sapiens) (UniProt P50052); assay: Antagonist activity at AT2 angiotensin receptor expressed in SKNSH cells at 100 nM by ELISA; assay type: functional, cell-based; set-up: scale not given: the % may be the effect or the level left
T3 sequence (whole entry): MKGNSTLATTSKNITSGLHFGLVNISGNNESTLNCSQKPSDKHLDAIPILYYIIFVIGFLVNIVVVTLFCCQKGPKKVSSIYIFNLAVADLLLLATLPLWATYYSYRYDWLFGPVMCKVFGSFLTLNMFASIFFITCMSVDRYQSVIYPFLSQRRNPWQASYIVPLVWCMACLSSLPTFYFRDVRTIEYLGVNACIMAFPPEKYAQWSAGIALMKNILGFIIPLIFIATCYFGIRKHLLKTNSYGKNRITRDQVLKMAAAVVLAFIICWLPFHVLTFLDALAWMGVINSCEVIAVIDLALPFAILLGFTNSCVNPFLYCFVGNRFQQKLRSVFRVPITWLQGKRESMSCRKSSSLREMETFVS

[11] = molecular target: T1, Alpha-2A adrenergic receptor (Homo sapiens); assay: Antagonist activity at alpha2A adrenergic receptor expressed in HEK293 cells assessed as blockade of secreted alkaline phosphatase activity at 1 uM after 6 hrs relative to control; assay type: functional, cell-based; method in brief: as §1

Sequence of Cannabinoid receptor 1 (Homo sapiens) (P21554 whole entry): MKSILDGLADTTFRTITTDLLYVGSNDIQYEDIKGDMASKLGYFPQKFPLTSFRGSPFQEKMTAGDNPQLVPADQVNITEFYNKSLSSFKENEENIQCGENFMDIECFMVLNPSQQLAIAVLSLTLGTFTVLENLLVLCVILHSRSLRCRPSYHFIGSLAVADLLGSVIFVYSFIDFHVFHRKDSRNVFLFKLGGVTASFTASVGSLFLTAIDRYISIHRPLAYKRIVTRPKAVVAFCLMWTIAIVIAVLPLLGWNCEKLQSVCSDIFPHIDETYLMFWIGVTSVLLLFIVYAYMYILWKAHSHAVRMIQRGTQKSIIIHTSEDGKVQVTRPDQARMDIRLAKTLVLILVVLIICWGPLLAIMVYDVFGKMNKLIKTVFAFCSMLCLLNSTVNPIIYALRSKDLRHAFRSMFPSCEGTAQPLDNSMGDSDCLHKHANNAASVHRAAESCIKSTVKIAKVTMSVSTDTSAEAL
Sequence of Cannabinoid receptor 2 (Homo sapiens) (P34972 whole entry): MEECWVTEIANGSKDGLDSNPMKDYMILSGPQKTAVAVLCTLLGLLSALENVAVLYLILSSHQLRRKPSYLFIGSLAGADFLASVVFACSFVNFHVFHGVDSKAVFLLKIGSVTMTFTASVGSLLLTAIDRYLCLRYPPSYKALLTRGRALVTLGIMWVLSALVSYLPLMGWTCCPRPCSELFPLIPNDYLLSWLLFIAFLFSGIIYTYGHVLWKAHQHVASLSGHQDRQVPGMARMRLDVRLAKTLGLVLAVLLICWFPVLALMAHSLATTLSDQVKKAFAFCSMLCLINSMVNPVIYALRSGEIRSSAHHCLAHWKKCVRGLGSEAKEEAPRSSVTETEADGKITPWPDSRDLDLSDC
Sequence of Mu-type opioid receptor (Homo sapiens) (P35372 whole entry): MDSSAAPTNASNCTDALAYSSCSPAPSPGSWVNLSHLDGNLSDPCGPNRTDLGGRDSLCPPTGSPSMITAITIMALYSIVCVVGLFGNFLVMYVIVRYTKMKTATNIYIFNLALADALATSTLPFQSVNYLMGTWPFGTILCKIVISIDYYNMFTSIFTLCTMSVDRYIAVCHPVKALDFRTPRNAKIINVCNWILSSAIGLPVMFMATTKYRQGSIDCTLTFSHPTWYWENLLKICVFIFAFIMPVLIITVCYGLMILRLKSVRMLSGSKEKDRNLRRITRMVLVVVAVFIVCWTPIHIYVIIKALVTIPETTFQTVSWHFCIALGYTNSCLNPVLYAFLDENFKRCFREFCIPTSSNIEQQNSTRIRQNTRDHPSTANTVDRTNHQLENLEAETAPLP

## CC(C)C[C@H](NC(=O)[C@H](Cc1ccccc1)NC(=O)[C@H](CCCCN)NC(=O)[C@H](Cc1ccccc1)NC(=O)[C@H](CC(N)=O)NC(=O)[C@@H](NC(=O)[C@@H]1CCCN1)C(C)C)C(=O)N[C@@H](CO)C(=O)N[C@@H](Cc1cnc[nH]1)C(=O)O [HEMOPRESSIN]
[1]
  Activity: 130%
[2]
  Activity: 1.07
[3]
  Activity: inactive
[4]
  Activity: 102%
Rattus norvegicus [5]
  Activity: Active
[6]
  Activity: 0.94
[7]
  Activity: 108%
Rattus norvegicus [8]
  Activity: Active
[9]
  Activity: 106%
[10]
  Activity: 100%
[11]
  Activity: 0.92
